Results from ChEMBL document CHEMBL1158482, “Dopamine D2, D3, and D4 selective phenylpiperazines as molecular probes to explore the origins of subtype specific receptor binding” (J Med Chem, 2009).
Values belong to the compound of their own block, whether it stands above or below them.

Assays:
Format in all cases: cell-based
[1] = Displacement of [3H]spiperone from human cloned dopamine D2L receptor D3.32E mutant expressed in HEK293 cells
Summary of the method: (§1)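 Wild-type or mutant receptor cDNA transiently transfected into HEK-293 cells (CaHPO4 or TransIT-293), grown in MEM with 10% FBS at 37 °C, 5% CO2, harvested 48 h post-transfection. Membranes prepared by homogenization and spin at 50000g.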

[2] = Displacement of [3H]spiperone from human cloned dopamine D2L receptor V2.61F mutant expressed in HEK293 cells; summary of the method: as §1
[3] = Displacement of [3H]spiperone from human cloned dopamine D2L receptor V2.61F/FV3.28,3.29LM mutant expressed in HEK293 cells; summary of the method: as §1
[4] = Displacement of [3H]spiperone from human cloned dopamine D2L receptor L2.64F mutant expressed in HEK293 cells; summary of the method: as §1
[5] = Displacement of [3H]spiperone from human cloned dopamine D2L receptor H6.55F mutant expressed in HEK293 cells; summary of the method: as §1
[6] = Displacement of [3H]spiperone from human cloned dopamine D2L receptor FV3.28,3.29LM mutant expressed in HEK293 cells; summary of the method: as §1
[7] = Displacement of [3H]spiperone from human cloned dopamine D2L receptor H6.55A mutant expressed in HEK293 cells; summary of the method: as §1
[8] = biological target: D(3) dopamine receptor (Homo sapiens, UniProt P35462, V87F); experiment: Displacement of [3H]spiperone from human cloned dopamine D3 receptor V2.61F mutant expressed in HEK293 cells
Chain of D(3) dopamine receptor (Homo sapiens, UniProt P35462, V87F) (P35462 as listed by the source V87F): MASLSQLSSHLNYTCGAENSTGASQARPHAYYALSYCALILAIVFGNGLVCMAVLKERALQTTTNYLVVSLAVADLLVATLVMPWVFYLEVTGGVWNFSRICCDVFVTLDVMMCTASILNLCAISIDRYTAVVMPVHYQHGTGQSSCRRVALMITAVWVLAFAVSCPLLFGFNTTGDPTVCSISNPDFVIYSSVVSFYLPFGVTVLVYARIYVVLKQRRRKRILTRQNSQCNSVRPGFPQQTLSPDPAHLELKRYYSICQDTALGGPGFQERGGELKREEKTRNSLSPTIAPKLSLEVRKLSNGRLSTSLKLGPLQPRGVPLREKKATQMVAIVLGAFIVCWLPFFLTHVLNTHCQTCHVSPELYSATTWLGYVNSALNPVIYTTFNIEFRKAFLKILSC

[9] = biological target: D(3) dopamine receptor (Homo sapiens, UniProt P35462, S182I/V180E); experiment: Displacement of [3H]spiperone from human cloned dopamine D3 receptor V180E/S182I mutant expressed in HEK293 cells
Chain of D(3) dopamine receptor (Homo sapiens, UniProt P35462, S182I/V180E) (P35462 as listed by the source V180E/S182I): as the sequence (P35462 as listed by the source V87F) above, with F87V, V180E, S182I counted along it

[10] = biological target: T1, D(2) dopamine receptor (Homo sapiens, UniProt P14416); experiment: Displacement of [3H]spiperone from wild type human cloned dopamine D2L receptor expressed in HEK293 cells
T1 sequence (P14416 whole entry): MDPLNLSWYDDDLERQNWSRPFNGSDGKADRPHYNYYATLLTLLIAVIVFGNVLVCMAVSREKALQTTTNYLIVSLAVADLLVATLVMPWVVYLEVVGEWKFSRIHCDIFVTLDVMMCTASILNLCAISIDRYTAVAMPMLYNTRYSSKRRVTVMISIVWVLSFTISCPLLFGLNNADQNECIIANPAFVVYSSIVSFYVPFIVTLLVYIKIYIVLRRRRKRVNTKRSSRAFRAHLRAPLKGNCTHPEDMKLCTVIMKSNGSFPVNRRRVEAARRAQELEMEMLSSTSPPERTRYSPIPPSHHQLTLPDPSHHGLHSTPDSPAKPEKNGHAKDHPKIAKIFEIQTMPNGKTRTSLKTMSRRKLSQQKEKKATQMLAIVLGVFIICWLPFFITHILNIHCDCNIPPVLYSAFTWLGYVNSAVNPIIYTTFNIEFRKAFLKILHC

[11] = test system: HEK293; experiment: Selectivity ratio of Ki for human cloned dopamine D2L receptor L2.64F mutant to Ki for wild type human cloned dopamine D2L receptor expressed in HEK293 cells
Summary of the method: (§2)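 Wild-type or mutant receptor cDNA transiently transfected into HEK-293 cells, which were grown in MEM with 10% FBS at 37 °C and 5% CO2 and harvested 48 h after transfection. Membranes were homogenised and pelleted at 50000g. Competition against [3H]spiperone (0.1-0.7 nM final) used 20-200 μg/mL protein. Ki was derived from EC50, 2-18 independent experiments in triplicate. Ratios are mutant Ki over wild-type Ki.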

[12] = test system: HEK293; experiment: Selectivity ratio of Ki for human cloned dopamine D3 receptor V2.61F mutant to Ki for wild type human cloned dopamine D3 receptor expressed in HEK293 cells; summary of the method: as §2
[13] = test system: HEK293; experiment: Selectivity ratio of Ki for human cloned dopamine D2L receptor H6.55F mutant to Ki for wild type human cloned dopamine D2L receptor expressed in HEK293 cells; summary of the method: as §2
[14] = test system: HEK293; experiment: Selectivity ratio of Ki for human cloned dopamine D2L receptor E181V/I183S mutant to Ki for wild type human cloned dopamine D2L receptor expressed in HEK293 cells; summary of the method: as §2
[15] = biological target: D(3) dopamine receptor (Homo sapiens, UniProt P35462, H349A); experiment: Displacement of [3H]spiperone from human cloned dopamine D3 receptor H6.55A mutant expressed in HEK293 cells
Chain of D(3) dopamine receptor (Homo sapiens, UniProt P35462, H349A) (P35462 as listed by the source H349A): as the sequence (P35462 as listed by the source V87F) above, with F87V, H349A counted along it

[16] = biological target: D(3) dopamine receptor (Homo sapiens, UniProt P35462, F106L/V107M/V87F); experiment: Displacement of [3H]spiperone from human cloned dopamine D3 receptor V2.61F/FV3.28,3.29LM mutant expressed in HEK293 cells
Chain of D(3) dopamine receptor (Homo sapiens, UniProt P35462, F106L/V107M/V87F) (P35462 as listed by the source V87F/F106L/V107M): as the sequence (P35462 as listed by the source V87F) above, with F106L, V107M counted along it

[17] = test system: HEK293; experiment: Selectivity ratio of Ki for human cloned dopamine D3 receptor L2.64F mutant to Ki for wild type human cloned dopamine D3 receptor expressed in HEK293 cells; summary of the method: as §2
[18] = test system: HEK293; experiment: Selectivity ratio of Ki for human cloned dopamine D2L receptor H6.55A mutant to Ki for wild type human cloned dopamine D2L receptor expressed in HEK293 cells; summary of the method: as §2
[19] = test system: HEK293; experiment: Selectivity ratio of Ki for human cloned dopamine D3 receptor H6.55A mutant to Ki for wild type human cloned dopamine D3 receptor expressed in HEK293 cells; summary of the method: as §2
[20] = biological target: D(3) dopamine receptor (Homo sapiens, UniProt P35462, D110E); experiment: Displacement of [3H]spiperone from human cloned dopamine D3 receptor D3.32E mutant expressed in HEK293 cells
Chain of D(3) dopamine receptor (Homo sapiens, UniProt P35462, D110E) (P35462 as listed by the source D110E): as the sequence (P35462 as listed by the source V87F) above, with F87V, D110E counted along it

[21] = biological target: T2, D(3) dopamine receptor (Homo sapiens, UniProt P35462); experiment: Displacement of [3H]spiperone from human cloned dopamine D3 receptor L2.64F mutant expressed in HEK293 cells
T2 sequence (P35462 whole entry): as the sequence (P35462 as listed by the source V87F) above, with S9G, F87V counted along it

[22] = test system: HEK293; experiment: Selectivity ratio of Ki for human cloned dopamine D3 receptor D3.32E mutant to Ki for wild type human cloned dopamine D3 receptor expressed in HEK293 cells; summary of the method: as §2
[23] = biological target: T3, D(4) dopamine receptor (Homo sapiens, UniProt P21917); experiment: Displacement of [3H]spiperone from human cloned dopamine D4 receptor expressed in CHO cells
T3 sequence (P21917 whole entry): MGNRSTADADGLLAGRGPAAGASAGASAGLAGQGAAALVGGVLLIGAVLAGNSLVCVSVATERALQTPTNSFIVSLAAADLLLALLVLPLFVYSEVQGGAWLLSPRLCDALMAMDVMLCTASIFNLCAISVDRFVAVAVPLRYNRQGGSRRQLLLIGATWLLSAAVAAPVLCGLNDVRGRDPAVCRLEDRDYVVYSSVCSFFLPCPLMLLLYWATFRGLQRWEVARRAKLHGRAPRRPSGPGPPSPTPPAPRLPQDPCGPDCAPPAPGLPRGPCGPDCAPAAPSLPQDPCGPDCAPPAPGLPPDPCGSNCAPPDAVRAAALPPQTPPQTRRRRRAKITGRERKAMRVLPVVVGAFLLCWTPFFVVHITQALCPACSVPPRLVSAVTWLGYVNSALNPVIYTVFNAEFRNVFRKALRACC
Summary of the method: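 Membranes from CHO cells stably expressing human D4 (Bmax 700-1800 fmol/mg). Curves fit by nonlinear regression, sigmoid model giving IC50 and slope; Ki ± SEM from 2-9 experiments in triplicate.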

[24] = test system: HEK293; experiment: Selectivity ratio of Ki for human cloned dopamine D3 receptor FV3.28,3.29LM mutant to Ki for wild type human cloned dopamine D3 receptor expressed in HEK293 cells; summary of the method: as §2
[25] = test system: HEK293; experiment: Selectivity ratio of Ki for human cloned dopamine D3 receptor V180E/S182I mutant to Ki for wild type human cloned dopamine D3 receptor expressed in HEK293 cells; summary of the method: as §2
[26] = biological target: T3, D(4) dopamine receptor; experiment: Displacement of [3H]spiperone from wild type human cloned dopamine D4 receptor expressed in HEK293 cells
[27] = biological target: T2, D(3) dopamine receptor; experiment: Displacement of [3H]spiperone from human cloned dopamine D3 receptor expressed in CHO cells
[28] = biological target: T2, D(3) dopamine receptor; experiment: Displacement of [3H]spiperone from wild type human cloned dopamine D3 receptor expressed in HEK293 cells
[29] = test system: HEK293; experiment: Selectivity ratio of Ki for human cloned dopamine D2L receptor V2.61F/FV3.28,3.29LM mutant to Ki for wild type human cloned dopamine D2L receptor expressed in HEK293 cells; summary of the method: as §2
[30] = test system: HEK293; experiment: Selectivity ratio of Ki for human cloned dopamine D3 receptor V2.61F/FV3.28,3.29LM mutant to Ki for wild type human cloned dopamine D3 receptor expressed in HEK293 cells; summary of the method: as §2
[31] = biological target: T2, D(3) dopamine receptor; experiment: Displacement of [3H]spiperone from human cloned dopamine D3 receptor FV3.28,3.29LM mutant expressed in HEK293 cells
[32] = test system: CHO; experiment: Selectivity ratio of Ki for human cloned dopamine D2L receptor to Ki for human cloned dopamine D3 receptor expressed in CHO cells
[33] = test system: HEK293; experiment: Selectivity ratio of Ki for human cloned dopamine D2L receptor V2.61F mutant to Ki for wild type human cloned dopamine D2L receptor expressed in HEK293 cells; summary of the method: as §2
[34] = test system: CHO; experiment: Selectivity ratio of Ki for human cloned dopamine D2L receptor to Ki for human cloned dopamine D4 receptor expressed in CHO cells
[35] = test system: HEK293; experiment: Selectivity ratio of Ki for human cloned dopamine D2L receptor D3.32E mutant to Ki for wild type human cloned dopamine D2L receptor expressed in HEK293 cells; summary of the method: as §2
[36] = biological target: D(2) dopamine receptor (Homo sapiens, UniProt P14416, E181V/I183S); experiment: Displacement of [3H]spiperone from human cloned dopamine D2L receptor E181V/I183S mutant expressed in HEK293 cells; summary of the method: as §2
Chain of D(2) dopamine receptor (Homo sapiens, UniProt P14416, E181V/I183S) (P14416 whole entry E181V/I183S): as the sequence (P14416 whole entry) above, with E181V, I183S counted along it

[37] = biological target: T1, D(2) dopamine receptor; experiment: Displacement of [3H]spiperone from human cloned dopamine D2L receptor expressed in CHO cells
[38] = test system: HEK293; experiment: Selectivity ratio of Ki for human cloned dopamine D2L receptor FV3.28,3.29LM mutant to Ki for wild type human cloned dopamine D2L receptor expressed in HEK293 cells; summary of the method: as §2

Compound: COc1ccccc1N1CCN(CCCNC(=O)c2cnn3ccccc23)CC1
Ki [1]: 720 nM | Ki [2]: 450 nM | Ki [3]: 83 nM | Ki [4]: 390 nM | Ki [5]: 69 nM | Ki [6]: 110 nM | Ki [7]: 1.6 nM

Ki [8]: 740 nM | Ki [9]: 8 nM | Ki [10]: 2.2 nM | Ki [15]: 3.4 nM | Ki [16]: 320 nM | Ki [20]: 650 nM | Ki [21]: 740 nM | Ki [23]: 8.8 nM | Ki [26]: 26 nM | Ki [27]: 18 nM | Ki [28]: 26 nM | Ki [31]: 430 nM | Ki [36]: 26 nM | Ki [37]: 1.4 nM
Compound: CSc1ccccc1N1CCN(CCCNC(=O)c2cnn3ccccc23)CC1
Ki [1]: 160 nM | Ki [2]: 100 nM | Ratio Ki [11]: 303 | Ratio Ki [12]: 29 | Ratio Ki [13]: 7.7 | Ratio Ki [14]: 12 | Ratio Ki [17]: 17 | Ratio Ki [18]: 0.05 | Ratio Ki [19]: 0.5 | Ki [3]: 20 nM | Ki [4]: 660 nM | Ratio Ki [22]: 25 | Ratio Ki [24]: 12 | Ratio Ki [25]: 0.13 | Ki [5]: 17 nM | Ratio Ki [29]: 9 | Ki [6]: 35 nM | Ratio Ki [30]: 0.31 | Ratio Ki [32]: 0.08 | Ratio Ki [33]: 45 | Ratio Ki [34]: 0.16 | Ratio Ki [35]: 74 | Ki [7]: 0.1 nM | Ratio Ki [38]: 16

Compound: COc1ccccc1N1CCN(CCCCNC(=O)c2cc3ccccn3n2)CC1
Ki [1]: 3500 nM | Ki [2]: 920 nM | Ki [3]: 120 nM | Ki [4]: 940 nM | Ki [5]: 340 nM | Ki [6]: 220 nM | Ki [7]: 21 nM
